According to PMC3107735 (Biochemistry, 2011):
Several values for one entry are separate records, joined by “and”; a condition that tells them apart may be missing. Equal values may be shown once.

Key:
[1] = biological target: T1, thrombin (Bos taurus, UniProt P00735); assay: Differential scanning calorimetry; parameters: species or system bovine; settings: DSC; 25 μM thrombin; thrombin alone 56.9°C or 57.9°C (Figure 6 legend)
[2] = biological target: T1, thrombin; assay: Isothermal titration calorimetry; type: binding, bovine; settings: for N (stoichiometry of binding) / ΔH / -TΔS / ΔG / Ka: thrombin in cell, 25°C; for N (stoichiometry of binding) / ΔH / Ka: pH 7.4; for -TΔS: computed from ΔG-ΔH; for ΔG: obtained from KA
[3] = biological target: PPACK-thrombin (Bos taurus, UniProt P00735); assay: ITC, ligand titrated into PPACK-thrombin; type: binding, bovine; settings: ppack-thrombin in cell, 25°C; for Ka / N (stoichiometry of binding) / ΔH: pH 7.4; for -TΔS: computed from ΔG-ΔH; for ΔG: obtained from KA
Procedure, shortened: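 Bovine α-thrombin treated with PPACK (1.1 μmol per 1 mL fraction, 3 h shaking, room temperature), re-purified by size exclusion the same day, and held at 6.5 μM in the cell (BCA). Buffer was 50 mM Bis-tris propane pH 7.4, 150 mM NaCl, 2.5 mM CaCl2. Degassed ligand at 65-70 μM was injected at 25°C with a 180 s initial delay. Heats were integrated and corrected for dilution; ΔG came from Ka and -TΔS from ΔG-ΔH.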

[4] = biological target: TM45-thrombin (Bos taurus, UniProt P00735); assay: ITC, ligand titrated into TMEGF45-thrombin complex; type: binding, bovine; settings: TM45-thrombin in cell, 25°C; for Ka / N (stoichiometry of binding) / ΔH: pH 7.4; for -TΔS: computed from ΔG-ΔH; for ΔG: obtained from KA
[5] = biological target: aptamer-thrombin complex (Bos taurus, UniProt P00735); assay: ITC, ligand titrated into pre-formed aptamer-thrombin complex; type: binding, bovine; settings: apt-thrombin in cell, 25°C; for Ka / N (stoichiometry of binding) / ΔH: pH 7.4; for -TΔS: computed from ΔG-ΔH; for ΔG: obtained from KA
[6] = biological target: T1, thrombin; settings: DSC; increases from 57°C for thrombin; cited from earlier work

Compound: GGTTGGTGTGGTTGG [aptamer]
- melting (denaturation) temperature of thrombin with ligand bound at exosite 1 [1]: 57.9 °C and 58.7 °C
- N (stoichiometry of binding) ([2]; with 2.5 mM calcium): 0.87 ± 0.04
- ΔH ([2]; with 2.5 mM calcium): -93.7 ± 0.42 kJ/mol
- -TΔS ([2]; with 2.5 mM calcium): 52.7 ± 4.18 kJ/mol
- ΔG ([2]; with 2.5 mM calcium): -41 ± 0.42 kJ/mol
- Ka ([2]; without calcium): 0.9 ± 0.2 ×10^7 M^-1
- N (stoichiometry of binding) ([2]; without calcium): 0.96 ± 0.1
- ΔH ([2]; without calcium): -84.5 ± 3.3 kJ/mol
- ΔH ([2]; without calcium, listed as DNA aptamer): -84.5 kJ/mol
- -TΔS ([2]; without calcium): 43.9 ± 3.8 kJ/mol
- ΔG ([2]; without calcium): -40.6 ± 0.84 kJ/mol
- Ka ([3]; with 2.5 mM calcium): 1.4 ± 0.6 ×10^7 M^-1
- N (stoichiometry of binding) ([3]; with 2.5 mM calcium): 0.9 ± 0.1
- ΔH ([3]; with 2.5 mM calcium): -87.9 ± 1.3 kJ/mol
- -TΔS ([3]; with 2.5 mM calcium): 47.3 ± 0.017 kJ/mol
- ΔG ([3]; with 2.5 mM calcium): -40.6 ± 1.3 kJ/mol
- Ka ([3]; without calcium): 0.8 ± 0.1 ×10^7 M^-1
- N (stoichiometry of binding) ([3]; without calcium): 0.98 ± 0.02
- ΔH ([3]; without calcium): -74.1 ± 4.6 kJ/mol
- -TΔS ([3]; without calcium): 34.7 ± 5.02 kJ/mol
- ΔG ([3]; without calcium): -39.3 ± 3.3 kJ/mol

Compound: CCC1CCN(C(=O)[C@H](CCCNC(=N)N)NS(=O)(=O)c2cccc3c(N(C)C)cccc23)CC1 [DAPA, dansyl-L-arginine-(3-ethyl-1,5-pantanediyl) amide]
- Ka ([4]; with 2.5 mM calcium): 5.9 ± 2.2 ×10^7 M^-1
- N (stoichiometry of binding) ([4]; with 2.5 mM calcium): 1.00 ± 0.06
- ΔH ([4]; with 2.5 mM calcium): -20.9 ± 0.42 kJ/mol
- -TΔS ([4]; with 2.5 mM calcium): -23 ± 0.84 kJ/mol
- ΔG ([4]; with 2.5 mM calcium): -43.9 ± 0.84 kJ/mol
- Ka ([4]; without calcium): 5.0 ± 1.8 ×10^7 M^-1
- N (stoichiometry of binding) ([4]; without calcium): 0.86 ± 0.02
- ΔH ([4]; without calcium): -18.8 ± 0.84 kJ/mol
- -TΔS ([4]; without calcium): -25.1 ± 1.7 kJ/mol
- ΔG ([4]; without calcium): -43.9 ± 0.84 kJ/mol
- Ka ([5]; with 2.5 mM calcium): 5.6 ± 2.1 ×10^7 M^-1
- N (stoichiometry of binding) ([5]; with 2.5 mM calcium): 1.06 ± 0.08
- ΔH ([5]; with 2.5 mM calcium): -20.1 ± 0.84 kJ/mol
- -TΔS ([5]; with 2.5 mM calcium): -23.8 ± 1.7 kJ/mol
- ΔG ([5]; with 2.5 mM calcium): -43.9 ± 1.3 kJ/mol
- Ka ([5]; without calcium): 5.8 ± 0.37 ×10^7 M^-1
- N (stoichiometry of binding) ([5]; without calcium): 1.11 ± 0.1
- ΔH ([5]; without calcium): -17.6 ± 1.3 kJ/mol
- -TΔS ([5]; without calcium): -26.8 ± 2.9 kJ/mol
- ΔG ([5]; without calcium): -44.4 ± 1.7 kJ/mol
- Ka ([2]; with 2.5 mM calcium): 4.5 ± 0.5 ×10^7 M^-1
- N (stoichiometry of binding) ([2]; with 2.5 mM calcium): 0.9 ± 0.1
- ΔH ([2]; with 2.5 mM calcium): -25.9 ± 0.17 kJ/mol
- -TΔS ([2]; with 2.5 mM calcium): -17.6 ± 0.42 kJ/mol
- ΔG ([2]; with 2.5 mM calcium): -43.5 ± 0.42 kJ/mol
- Ka ([2]; without calcium): 4.5 ± 2.5 ^1 ×10^7 M^-1
- N (stoichiometry of binding) ([2]; without calcium): 0.9 ± 0.1
- -TΔS ([2]; without calcium): -18.4 ± 2.5 kJ/mol
- ΔG ([2]; without calcium): -43.1 ± 1.7 kJ/mol

Compound: calcium
- change in heat upon addition to thrombin in the cell (ITC) ([2]; calcium added to thrombin in the cell): no measurable direct binding

Compound: NC(N)=NCCC[C@H](NC(=O)[C@@H]1CCCN1C(=O)[C@H](N)Cc1ccccc1)C(=O)CCl [PPACK, DPhe-Pro-Arg-chloromethyl ketone]
- Tm of thrombin with ligand bound at the active site [6]: 70 °C
